Measured values from ChEMBL document CHEMBL1137637, “Quinuclidine derivatives as potential antiparasitics” (Antimicrob Agents Chemother, 2007).
Values after ≈ are worked out from the molar mass of the structure shown.

What was measured:
Leishmania amazonensis [1] = experiment: Inhibition of sterol biosynthesis in Leishmania mexicana amazonensis promastigotes assessed as reduction in endogenous 5-dehydro episterol level at 10 uM after 96 hrs by gas-liquid chromatography; type: functional; parameters: scale not given: the % may be the effect or the level left
How it was run: (§1)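 L. mexicana promastigotes exposed to compound for 96 h. Total lipids extracted and neutral sterols separated from polar lipids by silicic acid column chromatography. Sterols analysed by TLC and by quantitative capillary gas-liquid chromatography with mass spectrometry. Composition expressed as mass % of free sterols, compared with untreated control.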

Trypanosoma cruzi = experiment: Antitrypanosomal activity against trypomastigotes of Trypanosoma cruzi Tulahuen C2C4 containing lacZ gene in rat L6 cells after 4 days by chlorophenol red-beta-D-galactopyranoside/Nonidet assay; type: functional, organism-based; conditions: Tulahuen C2C4, L6, 96 h
How it was run: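 L-6 rat myoblasts seeded at 2,000 cells/well in RPMI 1640 with 10% FBS and 2 mM L-glutamine. After 24 h, 5,000 T. cruzi Tulahuen C2C4 lacZ trypomastigotes added with serial drug dilution. Incubated at 37°C in 5% CO2 for 4 days. CPRG/Nonidet substrate added and colour read at 540 nm after 2–4 h. IC50 from sigmoidal curve. Duplicate determinations.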

Plasmodium falciparum = experiment: Antiplasmodial activity after 48 hrs against chloroquine and pyrimethamine-resistant Plasmodium falciparum K1 in human erythrocytes by [3H]hypoxanthine uptake; type: functional, organism-based
How it was run: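 P. falciparum K1 in human red cells in RPMI 1640 with 5% Albumax, exposed to serial drug dilutions. Incubated 48 h at 37°C under reduced oxygen, then 0.5 μCi [³H]hypoxanthine per well for 24 h more. Cells harvested onto glass-fibre filters and counted by scintillation. Result expressed as % of untreated control, with IC50 from sigmoidal curve. Duplicate, plus an independent repeat for actives.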

[2] = target: T1, Farnesyltransferase, putative (Leishmania major, UniProt Q4Q5W4); experiment: Inhibition of Leishmania major recombinant squalene synthase expressed in Escherichia coli by liquid scintillation counter
T1 sequence (Q4Q5W4 whole entry): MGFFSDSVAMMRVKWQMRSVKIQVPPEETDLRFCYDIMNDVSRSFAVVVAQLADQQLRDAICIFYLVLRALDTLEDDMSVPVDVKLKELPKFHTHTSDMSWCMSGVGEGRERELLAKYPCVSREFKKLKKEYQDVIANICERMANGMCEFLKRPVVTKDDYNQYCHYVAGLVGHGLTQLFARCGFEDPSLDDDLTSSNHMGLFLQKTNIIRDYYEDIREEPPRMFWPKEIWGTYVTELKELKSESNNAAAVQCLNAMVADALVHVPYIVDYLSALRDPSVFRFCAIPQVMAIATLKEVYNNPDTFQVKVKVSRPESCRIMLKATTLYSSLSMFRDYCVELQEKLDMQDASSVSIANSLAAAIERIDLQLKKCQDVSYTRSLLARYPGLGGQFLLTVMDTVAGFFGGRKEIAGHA
How it was run: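 Soluble E. coli extract expressing L. major SQS truncated by 16 N-terminal and 40 C-terminal residues. Buffer: 50 mM phosphate pH 7.4, 20 mM MgCl2, 5 mM CHAPS, 1% Tween 80, 10 mM DTT, BSA, 0.25 mM NADPH, and a glucose-6-phosphate/G6PDH regenerating system. Substrate 0.5 μM radiolabelled farnesyl pyrophosphate. Squalene band counted by scintillation. IC50 from hyperbolic plot of five concentrations in duplicate, usually run twice.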

Leishmania amazonensis [3] = experiment: Antileishmanial activity against Leishmania mexicana amazonensis promastigotes by trypan blue exclusion method; type: functional, organism-based
How it was run: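 L. mexicana amazonensis promastigotes cultured in liver infusion-tryptose medium with lactalbumin and 10% FCS at 26°C, unagitated. Cultures started at 2 × 10⁶ cells/ml and drug added at 0.5–1 × 10⁷ cells/ml. Density counted by electronic particle counter and hemocytometer. Viability by trypan blue exclusion. Triplicate growth experiments.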

[4] = system: Trypanosoma brucei rhodesiense; experiment: Trypanocidal activity against Trypanosoma brucei rhodesiense STIB 900 bloodstream form after 72 hrs by resazurin assay; type: functional, organism-based; conditions: STIB 900, 72 h
How it was run: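 T. b. rhodesiense STIB 900 bloodstream forms in MEM with 2-mercaptoethanol and 15% heat-inactivated horse serum, with serial drug dilutions. Incubated 72 h at 37°C in 5% CO2. Resazurin added for 2–4 h more, fluorescence read at ex 536/em 588 nm. IC50 from sigmoidal curve. Duplicate, with an independent repeat for actives.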

Leishmania amazonensis [5] = experiment: Inhibition of sterol biosynthesis in Leishmania mexicana amazonensis promastigotes assessed as reduction in endogenous episterol level at 10 uM after 96 hrs by gas-liquid chromatography; type: functional; parameters: scale not given: the % may be the effect or the level left; how it was run: as §1
L6 = experiment: Cytotoxicity against rat L6 cells after 72 hrs by resazurin assay; type: cell-based; conditions: L6, 72 h
How it was run: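 L-6 cells seeded at 4 × 10⁴ cells/ml in RPMI 1640 with 10% FBS and 2 mM L-glutamine. After 24 h, medium replaced with serial drug dilution and incubated for 72 h at 37°C in 5% CO2. Resazurin added for 2–4 h, fluorescence read at ex 536/em 588 nm. IC50 from sigmoidal curve. Duplicate, with an independent repeat for actives.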

Leishmania donovani = experiment: Antileishmanial activity against Leishmania donovani MHOM/ET/67/L82 axenic amastigotes after 72 hrs by resazurin assay; type: functional, organism-based; conditions: MHOM/ET/67/L82, 72 h
How it was run: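 L. donovani MHOM/ET/67/L82 amastigotes grown axenically at 37°C in synthetic minimal medium at pH 5.4 with 10% heat-inactivated FBS under 5% CO2. 1 × 10⁵ amastigotes per well with seven threefold dilutions, 30 to 0.041 μg/ml. After 72 h, resazurin added for 2–4 h more. Fluorescence read at ex 536/em 588 nm. IC50 taken from sigmoidal curve. Run in duplicate, with an independent repeat for actives.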

Leishmania amazonensis [6] = experiment: Inhibition of sterol biosynthesis in Leishmania mexicana amazonensis promastigotes assessed as reduction in exogenous cholesterol level at 10 uM after 96 hrs by gas-liquid chromatography; type: functional; parameters: scale not given: the % may be the effect or the level left; how it was run: as §1
Leishmania amazonensis [7] = experiment: Inhibition of sterol biosynthesis in Leishmania mexicana amazonensis promastigotes assessed as reduction in endogenous cholesta-5,7,24-trien-3beta-ol level at 10 uM after 96 hrs by gas-liquid chromatography; type: functional; parameters: scale not given: the % may be the effect or the level left; how it was run: as §1

SMILES	Activity (Leishmania amazonensis [1])	IC50 (Trypanosoma cruzi)	IC50 (Plasmodium falciparum)	IC50 [2]	MIC (Leishmania amazonensis [3])	IC50 [4]	Activity (Leishmania amazonensis [5])	IC50 (L6)	IC50 (Leishmania donovani)	Activity (Leishmania amazonensis [6])	Activity (Leishmania amazonensis [7])
C1=C(c2cc3ccccc3o2)C2CCN1CC2	60%	61.3 µM	6.2 µM	> 1 µM	> 10 µM	17.1 µM	27.8%	177 µM	82 µM	12.2%	–
COCCCOc1ccc(C#C[C@@]2(O)CN3CCC2CC3)c(Cc2ccccc2)n1	–	–	–	0.033 µM	–	–	–	–	–	–	–
CO[C@H]1CN(c2ccc(C#C[C@@]3(O)CN4CCC3CC4)c(Cc3ccccc3)n2)C[C@H]1O	–	–	–	0.013 µM	–	–	–	–	–	–	–
Oc1ccc(C#CC2(O)CN3CCC2CC3)cc1 (stereo not given)	64.2%	90.4 µM	18.7 µM	> 1 µM	> 10 µM	53 µM	15.7%	> 370 µM	20 µM	20.1%	–
OC1(C#Cc2cccnc2)CN2CCC1CC2 (stereo not given)	75.9%	> 131 µM	18.9 µM	> 1 µM	> 10 µM	173 µM	11.2%	> 394 µM	9.2 µM	12.9%	–
OC[C@H]1CC2CCN1C[C@@H]2C#Cc1cnc2ccccc2c1 (stereo not given in full)	69.7%	33.8 µM	2.7 µM	> 1 µM	> 10 µM	10.9 µM	11.6%	38.9 µM	40.3 µM	18.7%	–
CCOC(=O)c1ccc(C#C[C@H]2CN3CCC2C[C@@H]3CO)cc1 (stereo not given in full)	55.5%	18.8 µM	1.1 µM	> 1 µM	> 10 µM	3.8 µM	11.4%	55.2 µM	> 96 µM	23.6%	9.5%
OC1(C#Cc2cnccn2)CN2CCC1CC2 (stereo not given)	52%	–	–	> 1 µM	3 µM (≈ 0.688 µg/mL)	–	14.2%	–	–	33.8%	–
C1=C(c2cnc3ccccc3c2)C2CCN1CC2	74.5%	51.1 µM	15 µM	> 1 µM	> 10 µM	22.4 µM	7.3%	276 µM	72.4 µM	18.2%	–
Cc1ccc(N)cc1C#CC1(O)CN2CCC1CC2 (stereo not given)	72.8%	> 117 µM	11.7 µM	> 1 µM	> 10 µM	62.4 µM	6.5%	> 351 µM	28.5 µM	20.7%	–
OC1(C#Cc2ccc3cc[nH]c3c2)CN2CCC1CC2 (stereo not given)	62.6%	26.2 µM	7.1 µM	> 1 µM	> 10 µM	19.9 µM	17.5%	> 338 µM	11.4 µM	19.9%	–
Nc1ccc(C#CC2(O)CN3CCC2CC3)cn1 (stereo not given)	75.2%	97 µM	> 21 µM	> 1 µM	> 10 µM	5.7 µM	11.6%	> 370 µM	10.8 µM	13.2%	–
OC1(C#Cc2ccc(Cl)nc2)CN2CCC1CC2 (stereo not given)	71.7%	> 114 µM	9.3 µM	> 1 µM	> 10 µM	53.3 µM	8.2%	> 342 µM	16.3 µM	20.1%	–
COC(=O)c1ccc(N)c(C#CC2(O)CN3CCC2CC3)c1 (stereo not given)	74.3%	44.9 µM	10.9 µM	> 1 µM	> 10 µM	30.8 µM	6.4%	> 300 µM	17.2 µM	19.3%	–
OC[C@H]1CC2CCN1C[C@@H]2C#Cc1ccc2ccccc2c1 (stereo not given in full)	65.7%	5.3 µM	3 µM	> 1 µM	> 10 µM	1.4 µM	11.2%	50.4 µM	12 µM	23.1%	–
CCOc1ccc(C#CC2(O)CN3CCC2CC3)cc1 (stereo not given)	45.4%	21.2 µM	5.9 µM	–	> 10 µM	5.4 µM	24.6%	> 332 µM	10.5 µM	30%	–
O=C(O)c1ccc(C#CC2(O)CN3CCC2CC3)cc1 (stereo not given)	70.9%	90.2 µM	> 18.4 µM	> 100 µM	> 10 µM	146 µM	7.2%	> 332 µM	> 111 µM	21.9%	–
COc1ccc(C#CC2(O)CN3CCC2CC3)cc1 (stereo not given)	66.8%	67.2 µM	8.2 µM	> 1 µM	> 10 µM	18.4 µM	13.4%	> 350 µM	7 µM	19.8%	–
OC[C@@H]1CC2CCN1C[C@@H]2C#Cc1ccc2ccccc2c1 (stereo not given in full)	68.4%	4.7 µM	2.1 µM	> 1 µM	> 10 µM	1.1 µM	9.6%	40.1 µM	22.6 µM	15.4%	6.6%
O=C(O)c1cc(C#CC2(O)CN3CCC2CC3)ccc1O (stereo not given)	74%	–	–	> 1 µM	> 10 µM	–	5.6%	–	–	20.4%	–
CC(=O)c1ccc(C#CC2(O)CN3CCC2CC3)s1 (stereo not given)	67.8%	72.6 µM	10.2 µM	> 1 µM	> 10 µM	30.3 µM	9.9%	194 µM	18.9 µM	22.3%	–
CCCCCCCCCCCCCCCCOP(=O)([O-])OCC[N+](C)(C)C [MILTEFOSINE]	–	–	–	–	–	–	–	–	0.338 µM	–	–
COc1cc([C@@H]2c3cc4c(cc3[C@H](O)[C@H]3COC(=O)[C@H]23)OCO4)cc(OC)c1OC [PODOFILOX]	–	–	–	–	–	–	–	0.014 µM	–	–	–
